# Rows were chosen to be rich in hits. Some 2.9% of all compounds tested hit in one or more screens of this group.
# OX1R antag-1 = OX1R (human) antagonism; OX1R-expressing cells, FRET antagonist read-out; AID 485270; actives 1.8% (n = 330,000); inhibition, % at 6.6 µM; in the data active = inhibition mostly above about 38%, no sharp cut-off; inactive = mostly below about 40%;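 also: 0% = agonist challenge alone and 100% = reference antagonist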
# Target sequence (O43613 whole entry, looked up): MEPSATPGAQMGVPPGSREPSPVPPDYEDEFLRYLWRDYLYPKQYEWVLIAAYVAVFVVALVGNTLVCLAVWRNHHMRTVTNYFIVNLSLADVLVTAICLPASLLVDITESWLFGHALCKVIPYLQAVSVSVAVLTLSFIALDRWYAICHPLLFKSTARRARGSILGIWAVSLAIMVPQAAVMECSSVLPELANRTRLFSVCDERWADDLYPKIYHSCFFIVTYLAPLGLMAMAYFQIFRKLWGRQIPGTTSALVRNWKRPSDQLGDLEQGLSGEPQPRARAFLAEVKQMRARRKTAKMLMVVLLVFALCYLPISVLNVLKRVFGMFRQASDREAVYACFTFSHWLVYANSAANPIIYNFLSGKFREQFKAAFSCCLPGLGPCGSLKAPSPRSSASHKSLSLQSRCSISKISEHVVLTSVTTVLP
# M1 ag parental = counter-screen for M1 agonists: effect in parental CHO-K1 cells. Fluo-8 calcium fluorescence; scaled to maximal ATP response, vehicle zero. activation, % at 3 µM. actives 0.48% (n = 360,000). AID 602248; in the data active = activation above about 15%;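 also: untransfected CHO-K1 host cells lacking M1 receptor as counterscreen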
# CHO parental Ca = counter-screen: ATP calcium response change in parental CHO cells. parental CHO-K1, ATP-induced calcium, Fluo-8 fluorescence. inhibition, % at 5.6 µM. actives 0.63% (n = 330,000). AID 463079;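 active = inhibition above that plate's mean sample inhibition plus 3 SD, cut at about 26% in these data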;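 also: 0% = ATP-challenged DMSO wells and 100% = DMSO wells without ATP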
#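 Test system: untransfected parental CHO cell line. Compound: one dose, 5.6 µM nominal. Detection: intracellular calcium via Fluo-8 no-wash fluorescent dye. Measure: % inhibition. Benchmarks: ATP-challenged DMSO wells low, unchallenged DMSO wells high.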
# CHO-K1 Ca PAM = counter-screen for M1 PAMs: effect in parental CHO-K1 cells; ATP EC20, Fluo-8 calcium fluorescence; 0% at ATP EC20, 100% at ATP max; activation, % at 3 µM; actives 0.02% (n = 360,000);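 active = activation above the run cutoff, the mean activation of all test compounds plus 3 SD, cut at about 40% in these data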;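 also: peak over basal fluorescence ratio in a 140 s read after ATP addition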
# OX1R antag-2 = antagonists of human orexin 1 receptor. inhibition, % at 5 µM. AID 434989. O43613. actives 0.43% (n = 330,000). CHO/OX1R cells, Fluo-8 calcium fluorescence, orexin A;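 active = inhibition above its plate's threshold, mean inhibition of all tested compounds on the plate plus 3 SD, cut at about 37% in these data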;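 also: 0% = orexin A challenge wells and 100% = SB-334867-A antagonist wells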
# CHO-K1 Ca antag = nonselective inhibitor or artifact in parental CHO-K1 cells | ATP-induced calcium, Fluo-8 fluorescence | inhibition, % at 3 µM | actives 0.6% (n = 360,000) | AID 602250;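 active = inhibition above a per-plate cutoff, the plate's mean sample inhibition plus 3 SD, cut at about 24% in these data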;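 also: 0% = DMSO plus EC80 ATP and 100% = DMSO alone without ATP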
# Active calls of the source: *; . = no result shown.
SMILES,OX1R antag-1,M1 ag parental,CHO parental Ca,CHO-K1 Ca PAM,OX1R antag-2,CHO-K1 Ca antag
CCCCn1c(N)c(N(Cc2ccccc2OC)C(=O)COc2ccccc2OC)c(=O)[nH]c1=O,25,1,-13,-9,-12,4
O=C(C1CCC(CNS(=O)(=O)c2cccc3nsnc23)CC1)N1CCN(c2ccccn2)CC1 (centres undefined),50,4,2,11,-11,-7
COCCCNC(=O)c1cc2c(=O)n3cc(C)ccc3nc2nc1NCC1CCCO1 (centres undefined),105*,.,-13,.,-16,.
CCN1CCN(C(=O)C2CCCN(S(=O)(=O)c3cccc4nsnc34)C2)CC1 (centres undefined),52*,0,-13,8,-16,-10
OC(CNCCc1ccc(Cl)cc1)COc1cc(Cl)ccc1Cl (centres undefined),-6,1,-13,-8,-22,1
C[C@]1(O)CC(=O)C=C[C@H]1Nc1ccccc1,.,1,.,6,.,0
COc1cc(N2CCCC2)c(OC)cc1/C=C(/C#N)c1cccc(F)c1,15,3,51*,6,46*,-27
O=C(NC(=S)Nc1ccc(F)c(Cl)c1)C1CC1,16,0,7,21,2,-11
COc1cc(C(O)c2nc3ccccc3n2C(C)C)cc(OC)c1OC (centres undefined),7,1,-6,11,-24,-2
COc1ccc2c(c1)CCc1cc(C(=O)N3CCN(c4ccc(N5CCOCC5)nn4)CC3)sc1-2,20,1,-13,-10,-32,31*
O=C(Nc1ccc2nccnc2c1)Nc1ccccc1Cl,20,4,-15,10,-30,-16
CSC1=NC(=O)/C(=C/c2ccc(SC)cc2)S1,39*,5,-11,-5,-18,11
Oc1ccc(-c2n[nH]c(C(F)(F)F)c2-c2ccccc2)c(O)c1,21,8,57*,-4,15,28*
CCCC(C)(C)C(=O)N1CCC1(C)C(=O)Nc1cccc(OC)c1 (centres undefined),.,0,.,-7,.,-7
CCOC(=O)c1sc(NC(=O)c2ccc(C)o2)nc1C,54*,1,-20,20,19,-3
COc1cccc(C(=O)NCC2(c3ccc(OC)c(OC)c3)CCCC2)c1,5,0,-15,15,-32,-6
COc1ccc(NC2CCCN(C(=O)CCCn3cncn3)C2)cc1 (centres undefined),22,18*,4,4,9,11
Cc1nn(C)c2nc(-c3cccs3)cc(C(F)(F)F)c12,16,1,-17,-2,-22,-4
CCC(=O)OCC(=O)[C@@]1(OC(=O)CC)[C@@H](C)C[C@H]2[C@@H]3CCC4=CC(=O)C=C[C@]4(C)[C@@]3(Cl)[C@@H](O)C[C@@]21C,19,1,-25,11,-34,1
O=C(CCN1C(=O)C2C3C=CC(C3)C2C1=O)N1CCN(c2ccccn2)CC1 (centres undefined),16,1,-11,15,5,-10
CC(=O)NCC1CCCN(C(=O)c2ccc(OC3CCN(Cc4ccccn4)CC3)cc2)C1 (centres undefined),11,1,-6,3,0,-19
O=[N+]([O-])c1cccc(C2NCC(c3ccccc3Cl)c3c2[nH]c2ccccc32)c1 (centres undefined),18,2,50*,15,53*,0
Cc1cc(C)nc(SCc2nc(N)nc(-c3ccccc3O)n2)n1,55*,2,-13,-6,12,20
Nc1ccc(-c2nnnn2-c2ccc(N)cc2)cc1,1,0,28*,-22,-13,3
O=C(C[C@H]1C[C@H](C(=O)N2CCCCC2)[C@@]2(CCc3ccccc3)c3[nH]c4ccc(Cl)cc4c3CCN2C1=O)NCCC1=CCCCC1,3,0,0,-11,-32,26*
SMILES,OX1R antag-1,M1 ag parental,CHO parental Ca,CHO-K1 Ca PAM,OX1R antag-2,CHO-K1 Ca antag
O=C(COC(=O)Cc1ccc(S(=O)(=O)N2CCOCC2)s1)Nc1ccccc1,8,2,-4,9,-2,-11
COc1cc(C)c(NC(=O)c2cccc(S(=O)(=O)N3CCCC3)c2)cc1OC,7,1,-26,13,-41,-17
N#C/C(=C\c1ccc(N2CCOCC2)o1)C(=O)Nc1ccc(O)cc1,61*,16*,11,3,12,5
COc1ccc(-c2nc3ccccn3c2Cl)cc1,43*,-1,-13,-5,-18,7
CC(C)n1nnnc1C1c2ccccc2C(=O)N1Cc1ccco1 (centres undefined),.,1,.,21,.,-23
Nc1ccc(Nc2ccncc2[N+](=O)[O-])cc1,64*,0,-12,5,-6,-8
O=C(O)c1cccc(NC(=O)c2cn(-c3ccccc3)nc2-c2ccncc2)c1,5,0,6,7,4,1
O=C(/C=C/c1ccc([N+](=O)[O-])cc1)NCC1CCCO1 (centres undefined),59*,0,-12,5,-12,-5
CCCCCc1cc(O)c2c(C)cc(=O)oc2c1,43*,6,23,14,2,9
Cc1ccc(C(=O)O)cc1NCc1ccncc1,8,0,-12,-17,-1,4
CC(=O)Oc1c(/C=C(\C#N)C(N)=O)[nH]c2ccccc12,.,8,.,9,.,27*
COc1cc(OC)cc(C(=O)NCC(C)NC(=O)c2cc(OC)cc(OC)c2)c1 (centres undefined),20,1,-19,14,-3,-8
O=C(Nc1ccc(F)cc1)C(Sc1nnc2ccccn12)c1ccccc1 (centres undefined),15,2,-2,20,-17,-3
O=[N+]([O-])c1ccc(N2CCN(c3ccc([N+](=O)[O-])cc3CO)CC2)c(CO)c1,16,18*,32,-26,14,8
Cc1cccc(CSCCNC(=O)c2ccc(N(C)S(=O)(=O)c3ccccc3)cc2)c1,21,5,0,19,-5,4
S=c1[nH]nc(-c2ccncc2)n1/N=C/c1cn(-c2ccccc2)nc1-c1ccccc1,52*,0,-68,-13,-59,3
O=C(N/N=C/c1ccc([N+](=O)[O-])o1)c1ccncc1,55*,0,-16,-13,9,3
CC1=C(C(=O)c2ccccc2)C(c2cccc([N+](=O)[O-])c2)NC(=S)N1 (centres undefined),8,1,2,4,-3,-11
O=C(c1cc2ccccc2oc1=O)N(Cc1cccc(Br)c1)C1CCS(=O)(=O)C1 (centres undefined),12,1,-20,3,-28,-5
Nc1nc(Cl)cc(N2CCC(c3cc(-c4ccc(Cl)cc4)n[nH]3)CC2)n1,19,21*,34*,0,54*,-1
CC(C)CCOc1cccc(OCC(=O)Nc2ccncc2)c1,44,14,59*,-15,55*,28*
